This note sets out measurements from article PMC8842743 (Journal of Alzheimer's Disease Reports, 2022).

Structures are written as SMILES.

Series [1] in a line: Plasma and CSF pharmacokinetics in beagle dogs. In kind it is in vivo, dog.
In series [2] the test system is Aβ1-x, C99, sAβPPβ in PDAPP mice. Nature of the series: In vivo pharmacodynamics in PDAPP mice. On the set-up: species or system mouse. As to conditions: 3.0 mg/kg oral. In short, it runs like this:
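Young (2–3 months) female PDAPP mice (n = 6–8 per group) got a single oral gavage of vehicle (7% Pharmasolve, 10 mL/kg) or 0.3, 1.0 or 3.0 mg/kg. Hippocampal and cortical Aβ1–x, C99 and sAβPPβ were measured in brain extracts 3 h post-dose. In a time course (3.0 mg/kg, n = 6), hippocampal and CSF Aβ1–x were measured at 3, 6, 9 and 12 h. Statistics: ANOVA, then Tukey post hoc, p < 0.05.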

On to `COc1cnc(C(=O)Nc2ccc(F)c([C@]34CN(c5ncc(F)cn5)C[C@H]3CSC(N)=N4)c2)cn1` [LY3202626], for which, in series [1] (1.5 mg/kg oral), the “mean CSF AUC (3–9 h)” value came to 0.025 µM·h and the “mean free plasma AUC (3–9 h)” value worked out at 0.028 µM·h. Besides, in series [1] (1.5 mg/kg oral, mean±SD), the “plasma AUC(0-∞)” value came out at 10.812 ± 5.195 µM·h. Also, the Cmax in series [1] (read-out: maximum plasma concentration (Cmax), 1.5 mg/kg oral, mean±SD) was 2990 ± 750 nM. Further, in series [2] (3 h), the “Cortex C99 decrease vs vehicle” value was 65% and the “Cortex sAβPPβ decrease vs vehicle” value is 34%. Moreover, the “CSF Aβ1-X reduction vs vehicle, time course” value in series [2] (3 hrs) was 75%.
